From ChEMBL document CHEMBL4145671, “Development of Kinase-Selective, Harmine-Based DYRK1A Inhibitors that Induce Pancreatic Human β-Cell Proliferation” (J Med Chem, 2018)
Blank lines part the entries; values can stand above or below the molecule they belong to. Calls of active or inactive are those of the source. The calls are words filed in the database; no cut-off is given here.

Assays:
Pancreatic islet [1] = test: Induction of beta-cell proliferation in human pancreatic islets at 10 uM incubated for 96 hrs by Ki67 and insulin immunolabelling method; format: functional, cell-based
In short: (§1)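 Human islets from the NIH/NIDDK IIDP dispersed onto coverslips with Accutase, then treated with compound or vehicle (0.1% DMSO) in RPMI1640 complete medium for 96 h. Cells fixed, stained for insulin and Ki67, imaged; Ki67/insulin double-positive and total insulin-positive cells counted. Islets from 3 to 5 adult donors, at least 1000 beta cells counted per donor; n = 4–5, SEM.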

Pancreatic islet [2] = test: Induction of beta-cell proliferation in human pancreatic islets at 30 uM incubated for 96 hrs by Ki67 and insulin immunolabelling method; format: functional, cell-based; in short: as §1
Pancreatic islet [3] = test: Induction of beta-cell proliferation in human pancreatic islets incubated for 96 hrs by Ki67 and insulin immunolabelling method; format: functional, cell-based; in short: as §1
[4] = Toxicity in human pancreatic islets at 30 uM; format: cell-based; settings: pancreatic islet
[5] = target: Dual specificity tyrosine-phosphorylation-regulated kinase 1A (Rattus norvegicus) (UniProt Q63470); test: Inhibition of DYRK1A in rat R7T1 cells expressing expressing NFAT2-GFP assessed as induction of NFAT2-GFP nuclear translocation at 10 uM incubated for 24 hrs by; format: cell-based
In short: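 Immortalized R7T1 rat beta cells infected with adenovirus expressing NFAT2-GFP for 48 h, then exposed to compound at 10 μM for a further 24 h. Cells imaged and NFAT2-GFP nuclear translocation scored as nuclear frequency, at least 1000 cells counted; n = 3, SEM.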

[6] = target: Cyclin-dependent kinase 8 (Homo sapiens) (UniProt P49336); test: Inhibition of human CDK8 expressed in bacterial expression system assessed as remaining enzyme activity at 10 uM by kinome scan assay
Cyclin-dependent kinase 8 (Homo sapiens), sequence (P49336 whole entry): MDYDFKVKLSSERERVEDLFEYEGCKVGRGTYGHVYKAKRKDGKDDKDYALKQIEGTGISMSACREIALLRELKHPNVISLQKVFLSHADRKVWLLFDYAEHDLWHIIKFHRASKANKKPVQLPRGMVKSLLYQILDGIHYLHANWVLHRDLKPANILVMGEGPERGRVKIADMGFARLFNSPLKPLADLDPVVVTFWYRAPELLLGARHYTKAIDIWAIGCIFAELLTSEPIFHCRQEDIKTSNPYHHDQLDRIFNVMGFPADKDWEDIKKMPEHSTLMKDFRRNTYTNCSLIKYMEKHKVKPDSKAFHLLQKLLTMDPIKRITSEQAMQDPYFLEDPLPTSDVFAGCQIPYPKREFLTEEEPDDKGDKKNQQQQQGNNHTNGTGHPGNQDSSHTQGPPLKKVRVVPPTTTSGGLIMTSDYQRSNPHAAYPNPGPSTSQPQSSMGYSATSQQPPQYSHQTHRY

[7] = target: Cyclin-dependent kinase 19 (Homo sapiens) (UniProt Q9BWU1); test: Inhibition of human CDK11 expressed in bacterial expression system assessed as remaining enzyme activity at 10 uM by kinome scan assay
[8] = target: Cyclin-dependent kinase 7 (Homo sapiens) (UniProt P50613); test: Inhibition of human CDK7 expressed in mammalian expression system assessed as remaining enzyme activity at 10 uM by kinome scan assay
[9] = target: Cyclin-dependent kinase-like 5 (Homo sapiens) (UniProt O76039); test: Inhibition of human CDKL5 expressed in mammalian expression system assessed as remaining enzyme activity at 10 uM by kinome scan assay
[10] = target: Citron Rho-interacting kinase (Homo sapiens) (UniProt O14578); test: Inhibition of human CIT expressed in bacterial expression system assessed as remaining enzyme activity at 10 uM by kinome scan assay
[11] = target: Casein kinase I isoform alpha (Homo sapiens) (UniProt P48729); test: Inhibition of human CSNK1A1 expressed in mammalian expression system assessed as remaining enzyme activity at 10 uM by kinome scan assay
Casein kinase I isoform alpha (Homo sapiens), sequence (P48729 2-337 limits assumed): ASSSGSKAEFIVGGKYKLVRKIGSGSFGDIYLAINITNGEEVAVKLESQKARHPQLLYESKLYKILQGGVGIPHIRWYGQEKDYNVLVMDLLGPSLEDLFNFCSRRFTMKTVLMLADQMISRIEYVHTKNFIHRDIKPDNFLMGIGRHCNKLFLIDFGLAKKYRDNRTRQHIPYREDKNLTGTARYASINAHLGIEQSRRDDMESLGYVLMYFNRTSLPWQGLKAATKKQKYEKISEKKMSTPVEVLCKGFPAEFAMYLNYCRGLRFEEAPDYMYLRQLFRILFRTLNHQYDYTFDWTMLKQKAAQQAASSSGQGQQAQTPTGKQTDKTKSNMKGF

[12] = target: Casein kinase I isoform gamma-2 (Homo sapiens) (UniProt P78368); test: Inhibition of human CSNK1G2 expressed in bacterial expression system assessed as remaining enzyme activity at 10 uM by kinome scan assay
Casein kinase I isoform gamma-2 (Homo sapiens), sequence (P78368 whole entry, looked up, canonical isoform): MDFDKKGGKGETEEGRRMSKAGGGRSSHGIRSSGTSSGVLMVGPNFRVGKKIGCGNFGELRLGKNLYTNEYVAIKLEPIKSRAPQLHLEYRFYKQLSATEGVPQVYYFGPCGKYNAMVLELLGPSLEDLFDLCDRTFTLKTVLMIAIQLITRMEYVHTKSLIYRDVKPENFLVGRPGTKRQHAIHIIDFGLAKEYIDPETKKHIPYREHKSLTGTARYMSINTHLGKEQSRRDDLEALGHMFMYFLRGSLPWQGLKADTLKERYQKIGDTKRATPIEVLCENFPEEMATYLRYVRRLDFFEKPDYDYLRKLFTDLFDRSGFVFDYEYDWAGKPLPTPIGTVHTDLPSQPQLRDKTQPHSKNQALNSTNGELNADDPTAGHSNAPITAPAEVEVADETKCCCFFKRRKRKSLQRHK

[13] = target: Casein kinase II subunit alpha (Homo sapiens) (UniProt P68400); test: Inhibition of human CSNK2A1 expressed in mammalian expression system assessed as remaining enzyme activity at 10 uM by kinome scan assay
Casein kinase II subunit alpha (Homo sapiens), sequence (P68400 whole entry, looked up): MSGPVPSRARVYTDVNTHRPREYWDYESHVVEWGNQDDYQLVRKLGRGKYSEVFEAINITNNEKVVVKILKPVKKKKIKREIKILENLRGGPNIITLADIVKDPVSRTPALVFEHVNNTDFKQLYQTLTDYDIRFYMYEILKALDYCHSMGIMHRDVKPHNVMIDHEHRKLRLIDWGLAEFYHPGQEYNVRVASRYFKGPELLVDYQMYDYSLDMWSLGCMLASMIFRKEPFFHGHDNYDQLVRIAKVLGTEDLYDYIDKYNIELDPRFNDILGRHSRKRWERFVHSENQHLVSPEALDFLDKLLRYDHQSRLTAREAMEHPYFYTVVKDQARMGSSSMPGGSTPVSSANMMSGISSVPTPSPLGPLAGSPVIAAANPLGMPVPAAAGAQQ

[14] = target: Casein kinase II subunit alpha' (Homo sapiens) (UniProt P19784); test: Inhibition of human CSNK2A2 expressed in mammalian expression system assessed as remaining enzyme activity at 10 uM by kinome scan assay
Casein kinase II subunit alpha' (Homo sapiens), sequence (P19784 whole entry, looked up): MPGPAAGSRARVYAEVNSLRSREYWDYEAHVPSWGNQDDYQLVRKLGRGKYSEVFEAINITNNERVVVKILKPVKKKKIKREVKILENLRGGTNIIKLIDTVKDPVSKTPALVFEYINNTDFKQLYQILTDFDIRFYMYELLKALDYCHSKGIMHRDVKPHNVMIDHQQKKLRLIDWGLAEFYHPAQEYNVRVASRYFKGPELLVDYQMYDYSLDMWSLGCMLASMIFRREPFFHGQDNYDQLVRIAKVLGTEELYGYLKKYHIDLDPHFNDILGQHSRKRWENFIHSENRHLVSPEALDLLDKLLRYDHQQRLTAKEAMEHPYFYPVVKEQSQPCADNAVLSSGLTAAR

[15] = target: Death-associated protein kinase 1 (Homo sapiens) (UniProt P53355); test: Inhibition of human DAPK1 expressed in bacterial expression system assessed as remaining enzyme activity at 10 uM by kinome scan assay
[16] = target: Death-associated protein kinase 2 (Homo sapiens) (UniProt Q9UIK4); test: Inhibition of human DAPK2 expressed in bacterial expression system assessed as remaining enzyme activity at 10 uM by kinome scan assay
[17] = target: Death-associated protein kinase 3 (Homo sapiens) (UniProt O43293); test: Inhibition of human DAPK3 expressed in bacterial expression system assessed as remaining enzyme activity at 10 uM by kinome scan assay
[18] = target: Serine/threonine-protein kinase 17B (Homo sapiens) (UniProt O94768); test: Inhibition of human DRAK2 expressed in bacterial expression system assessed as remaining enzyme activity at 10 uM by kinome scan assay
[19] = target: Dual specificity tyrosine-phosphorylation-regulated kinase 1B (Homo sapiens) (UniProt Q9Y463); test: Inhibition of human DYRK1B expressed in bacterial expression system assessed as remaining enzyme activity at 10 uM by kinome scan assay
[20] = target: Homeodomain-interacting protein kinase 1 (Homo sapiens) (UniProt Q86Z02); test: Inhibition of human HIPK1 expressed in mammalian expression system assessed as remaining enzyme activity at 10 uM by kinome scan assay
[21] = target: Homeodomain-interacting protein kinase 2 (Homo sapiens) (UniProt Q9H2X6); test: Inhibition of human HIPK2 expressed in mammalian expression system assessed as remaining enzyme activity at 10 uM by kinome scan assay
[22] = target: Homeodomain-interacting protein kinase 3 (Homo sapiens) (UniProt Q9H422); test: Inhibition of human HIPK3 expressed in mammalian expression system assessed as remaining enzyme activity at 10 uM by kinome scan assay
Homeodomain-interacting protein kinase 3 (Homo sapiens), sequence (Q9H422 whole entry, looked up): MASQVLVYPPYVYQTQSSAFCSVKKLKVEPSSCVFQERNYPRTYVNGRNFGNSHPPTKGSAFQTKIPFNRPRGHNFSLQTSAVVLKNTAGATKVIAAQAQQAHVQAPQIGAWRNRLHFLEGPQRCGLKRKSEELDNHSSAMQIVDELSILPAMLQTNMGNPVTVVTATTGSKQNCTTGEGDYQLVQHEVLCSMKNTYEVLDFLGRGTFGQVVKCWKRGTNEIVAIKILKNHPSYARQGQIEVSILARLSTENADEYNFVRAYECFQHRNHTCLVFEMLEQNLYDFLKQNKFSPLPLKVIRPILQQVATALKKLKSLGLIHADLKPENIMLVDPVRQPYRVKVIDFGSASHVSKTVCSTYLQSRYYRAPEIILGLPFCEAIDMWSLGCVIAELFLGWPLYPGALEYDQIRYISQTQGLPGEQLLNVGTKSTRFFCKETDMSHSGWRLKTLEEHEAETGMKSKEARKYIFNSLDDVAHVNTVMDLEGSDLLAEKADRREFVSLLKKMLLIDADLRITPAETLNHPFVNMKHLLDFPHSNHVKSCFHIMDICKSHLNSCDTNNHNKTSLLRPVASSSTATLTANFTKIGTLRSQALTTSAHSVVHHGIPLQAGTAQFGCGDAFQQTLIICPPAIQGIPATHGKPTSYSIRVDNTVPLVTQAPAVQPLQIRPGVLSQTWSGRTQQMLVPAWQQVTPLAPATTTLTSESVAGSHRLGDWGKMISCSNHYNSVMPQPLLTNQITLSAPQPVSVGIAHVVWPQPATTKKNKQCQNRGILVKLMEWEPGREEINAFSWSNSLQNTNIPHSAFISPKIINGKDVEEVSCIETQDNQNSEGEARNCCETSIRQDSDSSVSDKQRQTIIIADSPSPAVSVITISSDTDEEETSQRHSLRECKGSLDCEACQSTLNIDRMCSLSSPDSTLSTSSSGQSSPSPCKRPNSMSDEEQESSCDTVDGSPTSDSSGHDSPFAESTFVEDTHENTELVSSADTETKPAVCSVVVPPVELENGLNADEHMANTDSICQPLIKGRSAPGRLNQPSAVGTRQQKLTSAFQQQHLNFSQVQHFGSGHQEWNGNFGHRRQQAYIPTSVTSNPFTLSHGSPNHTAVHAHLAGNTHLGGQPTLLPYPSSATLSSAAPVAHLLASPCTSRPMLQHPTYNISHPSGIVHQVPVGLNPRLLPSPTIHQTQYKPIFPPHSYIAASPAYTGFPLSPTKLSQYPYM

[23] = target: Interleukin-1 receptor-associated kinase 1 (Homo sapiens) (UniProt P51617); test: Inhibition of human IRAK1 expressed in mammalian expression system assessed as remaining enzyme activity at 10 uM by kinome scan assay
[24] = target: Interleukin-1 receptor-associated kinase 3 (Homo sapiens) (UniProt Q9Y616); test: Inhibition of human IRAK3 expressed in bacterial expression system assessed as remaining enzyme activity at 10 uM by kinome scan assay
[25] = target: Phosphatidylinositol 4-kinase beta (Homo sapiens) (UniProt Q9UBF8); test: Inhibition of human PIK4CB expressed in mammalian expression system assessed as remaining enzyme activity at 10 uM by kinome scan assay
[26] = target: Serine/threonine-protein kinase pim-1 (Homo sapiens) (UniProt P11309); test: Inhibition of human PIM1 expressed in bacterial expression system assessed as remaining enzyme activity at 10 uM by kinome scan assay
Serine/threonine-protein kinase pim-1 (Homo sapiens), sequence (P11309 whole entry, looked up): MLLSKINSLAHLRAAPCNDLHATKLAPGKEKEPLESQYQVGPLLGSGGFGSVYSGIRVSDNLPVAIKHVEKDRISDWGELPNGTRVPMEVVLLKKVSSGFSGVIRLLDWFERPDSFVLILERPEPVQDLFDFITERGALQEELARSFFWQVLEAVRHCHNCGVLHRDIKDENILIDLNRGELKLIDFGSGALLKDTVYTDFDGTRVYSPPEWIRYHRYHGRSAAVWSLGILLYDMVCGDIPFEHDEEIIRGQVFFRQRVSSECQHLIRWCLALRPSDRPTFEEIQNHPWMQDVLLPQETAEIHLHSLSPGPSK

[27] = target: Serine/threonine-protein kinase pim-2 (Homo sapiens) (UniProt Q9P1W9); test: Inhibition of human PIM2 expressed in bacterial expression system assessed as remaining enzyme activity at 10 uM by kinome scan assay
Serine/threonine-protein kinase pim-2 (Homo sapiens), sequence (Q9P1W9 whole entry, looked up): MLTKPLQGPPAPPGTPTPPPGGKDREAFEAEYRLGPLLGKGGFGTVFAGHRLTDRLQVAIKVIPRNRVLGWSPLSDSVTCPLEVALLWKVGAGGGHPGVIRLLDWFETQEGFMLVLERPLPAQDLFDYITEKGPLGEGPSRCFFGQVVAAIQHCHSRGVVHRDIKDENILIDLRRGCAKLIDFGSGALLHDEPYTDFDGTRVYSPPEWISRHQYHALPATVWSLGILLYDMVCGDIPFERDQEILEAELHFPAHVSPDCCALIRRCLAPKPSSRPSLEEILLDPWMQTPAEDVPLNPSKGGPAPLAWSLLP

[28] = target: Phosphatidylinositol 5-phosphate 4-kinase type-2 gamma (Homo sapiens) (UniProt Q8TBX8); test: Inhibition of human PIP5K2C expressed in mammalian expression system assessed as remaining enzyme activity at 10 uM by kinome scan assay
Phosphatidylinositol 5-phosphate 4-kinase type-2 gamma (Homo sapiens), sequence (Q8TBX8 whole entry): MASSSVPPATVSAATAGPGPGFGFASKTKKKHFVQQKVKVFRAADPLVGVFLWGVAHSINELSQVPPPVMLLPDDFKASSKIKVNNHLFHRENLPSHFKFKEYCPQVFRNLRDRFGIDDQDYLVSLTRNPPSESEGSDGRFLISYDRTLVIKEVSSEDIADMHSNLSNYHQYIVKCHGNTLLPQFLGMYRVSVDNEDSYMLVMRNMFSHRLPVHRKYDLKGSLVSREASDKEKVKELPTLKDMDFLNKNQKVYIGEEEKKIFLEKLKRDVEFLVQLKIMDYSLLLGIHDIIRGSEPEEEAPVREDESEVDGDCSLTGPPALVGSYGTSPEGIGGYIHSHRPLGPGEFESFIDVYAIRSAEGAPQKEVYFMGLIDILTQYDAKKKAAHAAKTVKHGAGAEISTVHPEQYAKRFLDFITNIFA

[29] = target: Ribosomal protein S6 kinase alpha-4 (Homo sapiens) (UniProt O75676); test: Inhibition of human RPS6KA4 (Kin.Dom.2-C-terminal) expressed in mammalian expression system assessed as remaining enzyme activity at 10 uM by kinome scan assay
Ribosomal protein S6 kinase alpha-4 (Homo sapiens), sequence (O75676 whole entry, looked up): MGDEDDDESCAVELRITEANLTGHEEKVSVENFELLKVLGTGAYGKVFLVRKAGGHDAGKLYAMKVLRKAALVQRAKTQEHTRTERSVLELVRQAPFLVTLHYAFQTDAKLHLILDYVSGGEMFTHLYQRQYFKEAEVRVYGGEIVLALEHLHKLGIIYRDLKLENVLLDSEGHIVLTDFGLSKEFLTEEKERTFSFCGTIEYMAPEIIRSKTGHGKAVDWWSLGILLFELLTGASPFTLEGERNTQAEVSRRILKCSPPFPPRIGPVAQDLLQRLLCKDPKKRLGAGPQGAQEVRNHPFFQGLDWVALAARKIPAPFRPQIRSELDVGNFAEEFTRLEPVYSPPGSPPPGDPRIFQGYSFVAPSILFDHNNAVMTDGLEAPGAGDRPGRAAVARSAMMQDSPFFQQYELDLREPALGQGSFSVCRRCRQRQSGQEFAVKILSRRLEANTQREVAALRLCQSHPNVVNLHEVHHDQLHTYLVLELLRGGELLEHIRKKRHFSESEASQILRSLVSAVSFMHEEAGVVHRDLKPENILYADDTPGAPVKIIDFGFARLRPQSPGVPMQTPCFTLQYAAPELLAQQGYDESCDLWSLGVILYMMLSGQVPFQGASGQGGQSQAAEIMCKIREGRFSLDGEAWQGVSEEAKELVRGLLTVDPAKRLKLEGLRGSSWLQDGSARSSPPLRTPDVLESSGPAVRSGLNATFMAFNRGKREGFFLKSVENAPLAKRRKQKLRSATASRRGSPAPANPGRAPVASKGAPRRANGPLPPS

[30] = target: TGF-beta receptor type-2 (Homo sapiens) (UniProt P37173); test: Inhibition of human TGFBR2 expressed in bacterial expression system assessed as remaining enzyme activity at 10 uM by kinome scan assay
[31] = Toxicity in human pancreatic islets at >10 uM; settings: pancreatic islet

inhibition [5]: Active
Compound: COc1ccc2c(c1)[nH]c1c(CO)nccc12
Activity (Pancreatic islet [1]): Active | Activity (Pancreatic islet [2]): Active | Activity (Pancreatic islet [3]): Dose-dependent effect | Activity [4]: Non-Toxic

Compound: COc1ccc2c(c1)[nH]c1c(C)nc(CO)cc12
Activity (Pancreatic islet [1]): Active | Activity (Pancreatic islet [2]): Active | Activity (Pancreatic islet [3]): Dose-dependent effect | Activity [4]: Non-Toxic | inhibition [5]: Active | Activity [6]: 0%

Compound: COc1ccc2c(c1)[nH]c1c(C(C)=O)nccc12
Activity (Pancreatic islet [2]): Active

Compound: COc1ccc2c(c1)[nH]c1c(Cl)nccc12
Activity (Pancreatic islet [1]): Active | Activity (Pancreatic islet [2]): Active

Compound: COc1ccc2c(c1)[nH]c1c(N3CCC3)nccc12
Activity (Pancreatic islet [1]): Active

Compound: COc1ccc2c(c1)[nH]c1c(N3CCCC3)nccc12
Activity (Pancreatic islet [1]): inactive

Compound: COc1ccc2c(c1)[nH]c1c(N3CCCC3Cc3ccccc3)nccc12 (stereo not given)
Activity (Pancreatic islet [1]): inactive

Compound: COc1ccc2c(c1)[nH]c1c(N3CCCC3c3ccccc3)nccc12 (stereo not given)
Activity (Pancreatic islet [1]): inactive

Compound: COc1ccc2c(c1)[nH]c1c(C)nccc12 [HARMINE]
Activity (Pancreatic islet [1]): Active | Activity [7]: 83% | Activity [8]: 21% | Activity [6]: 55% | Activity [9]: 100% | Activity [10]: 29% | Activity [11]: 15% | Activity [12]: 19% | Activity [13]: 11% | Activity [14]: 23% | Activity [15]: 78% | Activity [16]: 72% | Activity [17]: 69% | Activity [18]: 73% | Activity [19]: 6.1% | Activity [20]: 21% | Activity [21]: 8.6% | Activity [22]: 9.4% | Activity [23]: 17% | Activity [24]: 15% | Activity [25]: 12% | Activity [26]: 45% | Activity [27]: 39% | Activity [28]: 36% | Activity [29]: 40% | Activity [30]: 78% | Activity [31]: Toxic
